# pIC50, pKi: −log10 of the molar value.
# Experiments:
# [1] = molecular target: Botulinum neurotoxin type A (Clostridium botulinum) (UniProt P0DPI0); assay: Inhibition of Clostridium botulinum recombinant BoNT/A light chain using N-terminal acetylated, C-terminal aminated SNAP-25 (187-203) as substrate at 20 uM by reverse-phase HPLC analysis
# How it was run: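 Recombinant BoNT/A LC with SNAP-25 187–203 peptide substrate in 40 mM HEPES–0.05% Tween, pH 7.3, with 0.5 mg/mL BSA and 50 μM excess Zn, at 37 °C. Quenched with TFA; reverse-phase HPLC product/substrate peak areas give percent inhibition, run in duplicate.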
# [2] = molecular target: Botulinum neurotoxin type A (Clostridium botulinum, UniProt P0DPI0); assay: Inhibition of Clostridium botulinum recombinant BoNT/A light chain using N-terminal acetylated, C-terminal aminated SNAP-25 (187-203) as substrate by reverse-phase HPLC analysis
# Botulinum neurotoxin type A, sequence (P0DPI0 2-448 limits assumed): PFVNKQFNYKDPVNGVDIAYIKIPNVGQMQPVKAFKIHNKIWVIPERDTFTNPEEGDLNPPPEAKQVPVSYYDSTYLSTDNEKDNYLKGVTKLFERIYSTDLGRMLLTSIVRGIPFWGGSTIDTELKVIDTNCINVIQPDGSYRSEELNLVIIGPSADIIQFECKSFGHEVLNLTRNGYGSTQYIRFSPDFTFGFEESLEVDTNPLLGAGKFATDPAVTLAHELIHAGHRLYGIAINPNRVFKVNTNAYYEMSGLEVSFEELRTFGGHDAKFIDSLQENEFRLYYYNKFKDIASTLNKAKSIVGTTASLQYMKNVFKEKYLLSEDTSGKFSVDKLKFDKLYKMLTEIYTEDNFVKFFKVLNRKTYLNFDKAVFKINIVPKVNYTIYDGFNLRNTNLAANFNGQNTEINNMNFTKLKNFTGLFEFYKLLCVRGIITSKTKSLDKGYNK
# How it was run: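 Same HPLC LC cleavage assay (pH 7.3 HEPES/Tween, BSA, excess Zn, 37 °C). […] Ki comes from velocity versus substrate at several inhibitor levels, globally fit to a competitive model.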
# Plasmodium falciparum [3] = assay: Antimalarial activity against CQ-resistant, MFQ-susceptible Plasmodium falciparum W2 clone Indochina 1 isolate assessed as inhibition of parasite proliferation by MSF assay; type: functional, organism-based
# How it was run: (§1)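 SYBR Green I fluorescence (MSF) microtiter drug-sensitivity assay: malarial DNA content is the measure of in vitro parasite proliferation. Resistance index is the IC90 ratio of the resistant strain to D6.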
# Plasmodium falciparum [4] = assay: Antimalarial activity against CQ, MFQ-susceptible Plasmodium falciparum D6 clone Sierra 1/UNC isolate assessed as inhibition of parasite proliferation by MSF assay; type: functional, organism-based; how it was run: as §1
# Plasmodium falciparum [5] = assay: Antimalarial activity against CQ, MFQ-resistant Plasmodium falciparum TM91C235 clone Southeast asian isolate assessed as inhibition of parasite proliferation by MSF assay; type: functional, organism-based; how it was run: as §1
# Plasmodium falciparum [6] = assay: Resistance index, ratio of IC90 for CQ, MFQ-resistant Plasmodium falciparum TM91C235 clone Southeast asian isolate to IC90 for CQ, MFQ-susceptible Plasmodium falciparum D6 clone Sierra 1/UNC isolate; type: functional; how it was run: as §1
# Plasmodium falciparum [7] = assay: Resistance index, ratio of IC90 for CQ-resistant, MFQ-susceptible Plasmodium falciparum W2 clone Indochina 1 isolate to IC90 for CQ, MFQ-susceptible Plasmodium falciparum D6 clone Sierra 1/UNC isolate; type: functional; how it was run: as §1
# HepG2 = assay: Cytotoxicity against human HepG2 cells assessed as cell viability after 48 hrs by MTT assay; type: cell-based; conditions: HepG2, 48 h
# [8] = Selectivity index, ratio of IC50 for human HepG2 cells to IC50 for CQ-resistant, MFQ-susceptible Plasmodium falciparum W2 clone Indochina 1 isolate; type: toxicity, cell-based; conditions: read-out: Ratio IC50
# [9] = Selectivity index, ratio of IC50 for human HepG2 cells to IC50 for CQ, MFQ-susceptible Plasmodium falciparum D6 clone Sierra 1/UNC isolate; type: toxicity, cell-based; conditions: read-out: Ratio IC50
# [10] = Selectivity index, ratio of IC50 for human HepG2 cells to IC50 for CQ, MFQ-resistant Plasmodium falciparum TM91C235 clone Southeast asian isolate; type: toxicity, cell-based; conditions: read-out: Ratio IC50
# PBMC = assay: Cytotoxicity against human PBMC assessed as inhibition of cell survival after 72 hrs; type: cell-based
# How it was run: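 PBMC from heparinized healthy-donor blood (Histopaque) in RPMI-1640 with 10% FCS and PHA stimulation, 200 000 cells/well, with compounds in DMSO, 72 h at 37 °C, 6% CO2.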
# Liver microsome = assay: Half life in human liver microsomes; type: ADME; conditions: microsomes
# [11] = (§2) Half life in mouse liver microsomes; type: ADME; conditions: liver microsomes
# Liver = assay: as §2; type: ADME; conditions: microsomes
# Botulinum neurotoxin type A (Clostridium botulinum), sequence (P0DPI0 2-448 limits assumed): as above
SMILES,inhibition [1],pIC50 [2],pIC50 (Plasmodium falciparum [3]),IC90 (Plasmodium falciparum [3]),pIC50 (Plasmodium falciparum [4]),IC90 (Plasmodium falciparum [4]),pIC50 (Plasmodium falciparum [5]),IC90 (Plasmodium falciparum [5]),Ratio (Plasmodium falciparum [6]),Ratio (Plasmodium falciparum [7]),pIC50 (HepG2),selectivity ratio [8],selectivity ratio [9],selectivity ratio [10],pIC50 (PBMC),pKi [2],t1/2 (Liver microsome),half-life [11],t1/2 (Liver)
CC(=O)O[C@H]1C[C@H]2[C@@H]([C@H](OC(C)=O)C[C@@H]3C[C@H](N)CC[C@@]32C)[C@@H]2CC[C@H]([C@H](C)CCCN(CCCNc3ccnc4cc(Cl)ccc34)CCC[C@@H](C)[C@H]3CC[C@H]4[C@@H]5[C@H](OC(C)=O)C[C@@H]6C[C@H](N)CC[C@]6(C)[C@H]5C[C@H](OC(C)=O)[C@]34C)[C@@]12C,92.8%,6.20,6.66,414 nM,6.61,321 nM,6.53,313 nM,0.97,1.29,5.67,10,9,7,–,–,–,–,–
CC(=O)O[C@H]1C[C@H]2[C@@H]([C@H](OC(C)=O)C[C@@H]3C[C@H](NC(=O)OC(C)(C)C)CC[C@@]32C)[C@@H]2CC[C@H]([C@H](C)CCCNCCNc3ccnc4cc(Cl)ccc34)[C@@]12C,67.4%,5.31,8.13,12.3 nM,7.62,29.5 nM,7.56,51.9 nM,1.76,0.42,4.89,1740,531,464,–,–,–,–,–
CC(=O)O[C@H]1C[C@H]2[C@@H]([C@H](OC(C)=O)C[C@@H]3C[C@H](N(C)C)CC[C@@]32C)[C@@H]2CC[C@H]([C@H](C)CCCNCCCNc3ccnc4cc(Cl)ccc34)[C@@]12C,92.6%,5.87,7.44,81.1 nM,7.00,139 nM,7.05,165 nM,1.19,0.58,4.86,382,137,156,5.11,–,–,–,–
CC(=O)O[C@H]1C[C@H]2[C@@H]([C@H](OC(C)=O)C[C@@H]3C[C@H](N)CC[C@@]32C)[C@@H]2CC[C@H]([C@H](C)CCCNCCCNc3ccnc4cc(Cl)ccc34)[C@@]12C,84.8%,5.98,6.71,282 nM,6.86,234 nM,6.61,347 nM,1.49,1.21,4.98,54,75,43,–,5.46,–,–,–
CC(=O)O[C@@H]1CC[C@@]2(C)[C@@H](C1)C[C@@H](OC(C)=O)[C@@H]1[C@@H]2C[C@H](OC(C)=O)[C@]2(C)[C@@H]([C@H](C)CCCN(C)CCNc3ccnc4cc(Cl)ccc34)CC[C@@H]12,33.3%,–,7.73,38.6 nM,8.13,19.1 nM,7.64,32.9 nM,1.73,2.03,5.74,98,242,79,–,4.46,–,–,–
CC(=O)O[C@H]1C[C@H]2[C@@H]([C@H](OC(C)=O)C[C@@H]3C[C@H](O)CC[C@@]32C)[C@@H]2CC[C@H]([C@H](C)CCCNCCCNc3ccnc4cc(Cl)ccc34)[C@@]12C,69.9%,5.29,7.89,18.8 nM,8.03,16.5 nM,7.92,30.3 nM,1.84,1.14,5.97,84,115,90,–,–,0.13 h,1 h,–
CC(=O)O[C@H]1C[C@H]2[C@@H]([C@H](OC(C)=O)C[C@@H]3C[C@H](NS(C)(=O)=O)CC[C@@]32C)[C@@H]2CC[C@H]([C@H](C)CCCNCCCNc3ccnc4cc(Cl)ccc34)[C@@]12C,72.9%,5.49,7.46,96.4 nM,7.43,74.7 nM,7.52,56.2 nM,0.75,1.29,5.35,130,119,147,–,–,0.183 h,–,0.783 h
CC(=O)O[C@@H]1CC[C@@]2(C)[C@@H](C1)C[C@@H](OC(C)=O)[C@@H]1[C@@H]2C[C@H](OC(C)=O)[C@]2(C)[C@@H]([C@H](C)CCCN(C)CCCNc3ccnc4cc(Cl)ccc34)CC[C@@H]12,61.1%,5.35,7.93,16.9 nM,8.16,10.5 nM,7.65,47.3 nM,4.52,1.61,5.80,134,229,71,–,5.11,–,–,–
CC(=O)O[C@@H]1CC[C@@]2(C)[C@@H](C1)C[C@@H](OC(C)=O)[C@@H]1[C@@H]2C[C@H](OC(C)=O)[C@]2(C)[C@@H]([C@H](C)CCCNCCCNc3ccnc4cc(Cl)ccc34)CC[C@@H]12,81.4%,5.64,8.03,19 nM,8.01,13.8 nM,7.84,31.9 nM,2.31,1.38,6.01,104,101,67,–,5.25,–,–,–
CC(=O)O[C@H]1C[C@H]2[C@@H]([C@H](OC(C)=O)C[C@@H]3C[C@H](NS(C)(=O)=O)CC[C@@]32C)[C@@H]2CC[C@H]([C@H](C)CCCN(C)CCCNc3ccnc4cc(Cl)ccc34)[C@@]12C,55.6%,5.09,7.52,54.7 nM,7.50,55.9 nM,7.69,28.6 nM,0.51,0.98,5.55,93,89,139,–,–,0.183 h,1 h,–
CC(=O)O[C@H]1C[C@H]2[C@@H]([C@H](OC(C)=O)C[C@@H]3C[C@H](NC(=O)OC(C)(C)C)CC[C@@]32C)[C@@H]2CC[C@H]([C@H](C)CCCN(C)CCNc3ccnc4cc(Cl)ccc34)[C@@]12C,30%,5.17,8.09,11.7 nM,8.05,10.9 nM,7.79,22.6 nM,2.07,1.07,5.63,293,264,144,–,–,–,–,–
CC(=O)O[C@H]1C[C@H]2[C@@H]([C@H](OC(C)=O)C[C@@H]3C[C@H](N(C)C)CC[C@@]32C)[C@@H]2CC[C@H]([C@H](C)CCCN(C)CCNc3ccnc4cc(Cl)ccc34)[C@@]12C,85.5%,5.64,8.87,1.35 nM,8.63,2.63 nM,8.54,3.32 nM,1.26,0.51,5.04,6820,3920,3180,5.60,–,0.45 h,1 h,–

# From ChEMBL document CHEMBL3259704, “Second generation steroidal 4-aminoquinolines are potent, dual-target inhibitors of the botulinum neurotoxin serotype A metalloprotease and P. falciparum malaria” (J Med Chem, 2014)
